Assay results: ChEMBL document CHEMBL1148645, “Imino-tetrahydro-benzothiazole derivatives as p53 inhibitors: discovery of a highly potent in vivo inhibitor and its action mechanism” (J Med Chem, 2006)
Activity calls are given as the source filed them. The calls are words filed in the database; no cut-off is given here.

How the values were obtained:
[1] = species on record: Mus musculus; test: Toxicity against mouse E15.5 cortical neurones at 10 uM; conditions: in vitro
Method in brief: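 E15 mouse primary cortical neurons were cultured in neurobasal/B27 and exposed to compound at 10 µM. Live cells were counted after calcein-AM staining, with hemoglobin quench and whole-well imaging. Each experiment was repeated at least six times.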

[2] = test system: Cortical neurone; test: Inhibition of etoposide-induced death of mouse E15.5 cortical neurones; format: functional
Method in brief: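 Primary cortical neurons from E15 wild-type mouse embryos were exposed to etoposide at 1.25 and 2.5 µM, with compound alongside DMSO. Etoposide alone served as the control. Live cells were stained with calcein-AM for 45 min, quenched with hemoglobin, and whole wells were imaged and counted automatically. Survival is relative to untreated cultures set to 100%. At least six independent experiments were run, each in triplicate.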

[3] = biological target: Cellular tumor antigen p53 (Mus musculus) (UniProt P02340); test: Inhibition of p53-mediated increase in p21/WAF1 level at 300 nM; format: functional; conditions: filed as antagonist
Cellular tumor antigen p53 (Mus musculus), sequence (P02340 whole entry): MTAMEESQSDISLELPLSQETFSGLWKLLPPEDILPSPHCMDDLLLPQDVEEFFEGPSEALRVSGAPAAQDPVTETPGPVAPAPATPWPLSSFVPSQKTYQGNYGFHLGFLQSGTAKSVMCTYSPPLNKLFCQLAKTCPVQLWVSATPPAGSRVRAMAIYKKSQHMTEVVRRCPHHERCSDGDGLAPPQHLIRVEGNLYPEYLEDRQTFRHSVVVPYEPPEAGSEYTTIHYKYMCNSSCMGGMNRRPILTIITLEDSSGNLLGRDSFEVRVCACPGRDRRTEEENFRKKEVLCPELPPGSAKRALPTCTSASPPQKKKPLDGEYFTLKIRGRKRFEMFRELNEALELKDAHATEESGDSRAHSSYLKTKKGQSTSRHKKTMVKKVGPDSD
Method in brief: (§1)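 Wild-type E15 mouse cortical neurons were kept 3 days in vitro in neurobasal/B27 and treated with etoposide to trigger p53 activation. Time-course and concentration-dependent experiments were run. p21/WAF1 protein was detected by western blot of total extracts made in boiling SDS/Tris buffer.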

[4] = species on record: Rattus norvegicus; test: Protection against axotomy-induced RGC apoptosis in Wistar rat intravitreally injected with 0.06 uM; format: functional
Method in brief: (§2)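 Adult male Wistar rats (300-400 g) had the optic nerve transected, and RGCs were retrogradely labeled with FluoroGold placed on the stump. Compound or vehicle (DMSO 2%), 3 µL, was injected intravitreally on days 0, 3 and 7. Eyes were taken on day 14 and retinas flat-mounted. FG-positive RGCs were counted blind in fields at three eccentricities. Groups had n = 3-6, with DMSO as baseline; results are given as mean ± sem.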

[5] = biological target: Cellular tumor antigen p53 (Mus musculus) (UniProt P02340); test: Inhibition of p53-mediated increase in p21/WAF1 level at 30 nM; format: functional; conditions: filed as antagonist; method in brief: as §1
[6] = species on record: Rattus norvegicus; test: Protection against axotomy-induced RGC apoptosis in Wistar rat intravitreally injected with 6 uM; format: functional; method in brief: as §2

Compound	Activity [1]	Activity [2]	also measured
Br.COc1ccc(C(=O)Cn2c3c(sc2=N)CC2CCCCC2C3)cc1 (stereo not given)	Non-toxic		
Br.N=c1sc2c(n1CC(=O)c1ccc([N+](=O)[O-])cc1)CCCC2	Non-toxic	Active	Activity [3]: Antagonist; Activity [4]: 150%
Br.N=c1sc2c(n1C/C(=N/O)c1ccc([N+](=O)[O-])cc1)CCCC2	Non-toxic	inactive	
Br.Cc1ccc(C(=O)Cn2c3c(sc2=N)CC2CCCCC2C3)cc1 (stereo not given)	Non-toxic	inactive	
O=[N+]([O-])c1ccc(-c2cn3c4c(sc3n2)CCCC4)cc1	Non-toxic		EC50 ([2]; read-out: ED50 (the source's name)): 30 nM; Activity [5]: Antagonist; Activity ([4]; in the assay text read “6 uM” for “0.06 uM”): inactive; Activity [6]: inactive
Br.Cc1ccc(C(=O)Cn2c3c(sc2=N)CCCC3)cc1		Active	Activity [3]: Antagonist; Activity [4]: 98%; Activity [6]: 131%
Br.N=c1sc2c(n1CC(=O)c1ccc([N+](=O)[O-])cc1)CC1CCCCC1C2 (stereo not given)	Non-toxic	Active	
Br.COc1ccc(C(=O)Cn2c3c(sc2=N)CCCC3)cc1	Non-toxic	inactive	
Br.Cc1ccc(C(=O)Cn2c3c(sc2=N)CCCCC3)cc1	Non-toxic	inactive	
O=[N+]([O-])c1ccc(-c2cn3c4c(sc3n2)CC2CCCCC2C4)cc1 (stereo not given)	Non-toxic		
